The text below walks through data of publication PMC3698760 (Journal of the American Heart Association: Cardiovascular …, 2013).

“Also recorded” adds a separate entry of the source.

For data set [1] the following is noted: human whole plasma, 60 minutes at 37°C; FAMP5 0.2 to 2.0 mg/mL, ACD-FAMP5 2.0 mg/mL. The method in brief: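 Human whole plasma was incubated with saline, test peptide (0.2 to 2.0 mg/mL) or acridone-labelled peptide (2.0 mg/mL) for 60 min at 37°C. Samples were run on agarose gel electrophoresis with cholesterol staining, transferred to PVDF and immunoblotted with goat anti-human apoA-I antibody. The fluorescent label was visualized on the gel under UV light.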

Another data set in a line: Circular dichroism. The class given is physicochemical. To be noted: CD spectra in water, 200 to 260 nm. The method in brief: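 Spectra of peptides and human apoA-I (17.8 to 178 μmol/L) recorded at 25°C in a thermostatted quartz cell with 0.1 mm path length, scanning 200–260 nm. Results expressed as mean residue ellipticity (deg cm² dmol⁻¹).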
(In general: Circular dichroism is the unequal absorption of left and right circularly polarised light.)

The test system of data set [2] is monocyte‐derived macrophages from an ABCA1‐deficient Tangier disease patient. It counts as cell-based, human. To be noted: 20 μg/mL, 4 hours, n=4. The method in brief:
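Peripheral blood monocyte‑derived macrophages came from a healthy volunteer and a Tangier disease patient, with ethics approval and written consent. Cells were isolated by Lymphoprep density separation and labelled with ³H‑cholesterol. Efflux was run in serum‑free 0.2% BSA medium with or without 20 μg/mL human apoA‑I or test peptide for 4 h. n=4; mean±SD.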

The subject of the next data set is A172 human glioblastoma. Briefly: Cellular cholesterol efflux in A172 human cells. It counts as cell-based. The conditions noted are these: 4 hours. In outline: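 A172 human glioblastoma cells were grown in DMEM with 10% FBS and antibiotics, then labelled with ³H‑cholesterol. Efflux ran in serum‑free medium with 0.2% BSA, 5 μmol/L T0901317 and 5 μmol/L 9‑cis‑retinoic acid, with or without 10 μmol/L probucol. Acceptor was human apoA‑I or test peptide at 20 μg/mL, or a molar dose series, for 4 h. n=4–5; mean±SD.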

The target of data set [3] is T1, ABCA1 (Homo sapiens, UniProt O95477). Briefly: Cholesterol efflux in COS-7 cells transiently transfected with human ABCA1 cDNA. The class given is cell-based. The conditions noted are these: 20 μg/mL, 4 hours, n=6 to 7. In outline:
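COS‑7 cells were kept in DMEM with 10% FBS and antibiotics and seeded at 80–90% confluence. They were transfected by lipofection with human ABCA1 cDNA in pcDNA3.1 (with ABCG1 in pEdsRed‑N1), or with mock vector. Cells were then ³H‑cholesterol labelled, and efflux was measured in serum‑free medium with 0.2% BSA.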

The next data set concerns RAW264 macrophages. Briefly: Ex vivo cholesterol efflux mediated by plasma HDL of treated mice. The conditions noted are these: high-dose 50 mg/kg, 16 weeks; apoB-depleted plasma, 8Br-cAMP-treated RAW264 macrophages. The class given is in vivo. In outline: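 Plasma collected after 16 weeks of i.p. treatment of high-fat-fed apoE−/− mice. ApoB-depleted plasma served as acceptor for ³H-cholesterol-labelled RAW264 macrophages. Macrophages were pretreated with 0.3 mmol/L 8Br-cAMP and kept in serum-free medium with 0.2% BSA.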

Another data set has as its system human erythrocytes. Briefly: Hemolysis assay. The class given is cell-based. To be noted: 1% human erythrocytes in PBS, 10 minutes at 37°C; up to 1.0 mg/mL; OD 540 nm. The method in brief: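 Erythrocytes from EDTA blood of 4 human donors, washed 3 times in PBS to remove plasma and buffy coat. A 1% suspension in PBS was incubated with or without test peptide for 10 min at 37°C. Hemoglobin in the supernatant was read at 540 nm and expressed as percentage of Triton X-100 lysis; mean±SD.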

The next data set relates to C‐reactive protein (CRP). Briefly: Plasma high-sensitive CRP by ELISA. It counts as in vivo. The conditions noted are these: low (10 mg/kg) and high (50 mg/kg) doses, 16 weeks, apoE−/− mice. In outline: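 Overnight-fasted plasma collected from high-fat-fed apoE−/− mice after 16 weeks of i.p. dosing 3 times weekly (10 or 50 mg/kg per day, or scrambled peptide). High-sensitivity CRP and MCP-1 were quantified with commercial ELISA kits.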
(In general: ELISA stands for enzyme-linked immunosorbent assay.)

For data set [4], the target named is T1, ABCA1. Kind of data set: Cholesterol efflux in CHO-ldlA7 cells transfected with human ABCA1 cDNA. It counts as cell-based. To be noted: 20 μg/mL, 4 hours, n=6. The method in brief: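 CHO-ldlA7 cells seeded at 80–90% confluence were transiently transfected (Lipofectamine 2000) with human ABCA1 cDNA in pcDNA3.1 or with empty vector (mock). Cells were labelled with ³H-cholesterol in serum-free medium with 0.2% BSA. Efflux over 4 h was measured with or without 20 μg/mL human apoA-I or test peptide; n=6.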

Data set [5] deals with apoE−/− mice fed a high‐fat diet. Kind of data set: Aortic atherosclerotic lesion formation, 16-week treatment. It counts as in vivo. The conditions noted are these: high-dose 50 mg/kg i.p. 3 times per week, 16 weeks; Oil Red O; mean±SD; P<0.01 vs scrambled. In outline:
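Male apoE−/− mice, bought at six weeks, fed a high-fat diet (0.5% cholesterol, 10% fat) and dosed i.p. 3 times per week for 16 weeks: test peptide at 10 or 50 mg/kg per day, or scrambled peptide. Whole aortas were then stained with Oil Red O. Lesion area was scored by image analysis as percentage of aorta from ascending aorta to abdominal bifurcation.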

Data set [6] deals with mouse peritoneal macrophages. Kind of data set: Cellular cholesterol efflux in mouse peritoneal macrophages. It counts as cell-based. To be noted: 20 μg/mL, 4 hours, n=4 to 5. In outline: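 Peritoneal macrophages taken from mice injected i.p. with 2 mL 2.9% thioglycollate 90 h earlier, and selected as cells adherent after 2 h. Cells were labelled with ³H-cholesterol and kept in serum-free medium with 0.2% BSA. Efflux to 20 μg/mL acceptor was measured over 4 h.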

T1 sequence (O95477 whole entry): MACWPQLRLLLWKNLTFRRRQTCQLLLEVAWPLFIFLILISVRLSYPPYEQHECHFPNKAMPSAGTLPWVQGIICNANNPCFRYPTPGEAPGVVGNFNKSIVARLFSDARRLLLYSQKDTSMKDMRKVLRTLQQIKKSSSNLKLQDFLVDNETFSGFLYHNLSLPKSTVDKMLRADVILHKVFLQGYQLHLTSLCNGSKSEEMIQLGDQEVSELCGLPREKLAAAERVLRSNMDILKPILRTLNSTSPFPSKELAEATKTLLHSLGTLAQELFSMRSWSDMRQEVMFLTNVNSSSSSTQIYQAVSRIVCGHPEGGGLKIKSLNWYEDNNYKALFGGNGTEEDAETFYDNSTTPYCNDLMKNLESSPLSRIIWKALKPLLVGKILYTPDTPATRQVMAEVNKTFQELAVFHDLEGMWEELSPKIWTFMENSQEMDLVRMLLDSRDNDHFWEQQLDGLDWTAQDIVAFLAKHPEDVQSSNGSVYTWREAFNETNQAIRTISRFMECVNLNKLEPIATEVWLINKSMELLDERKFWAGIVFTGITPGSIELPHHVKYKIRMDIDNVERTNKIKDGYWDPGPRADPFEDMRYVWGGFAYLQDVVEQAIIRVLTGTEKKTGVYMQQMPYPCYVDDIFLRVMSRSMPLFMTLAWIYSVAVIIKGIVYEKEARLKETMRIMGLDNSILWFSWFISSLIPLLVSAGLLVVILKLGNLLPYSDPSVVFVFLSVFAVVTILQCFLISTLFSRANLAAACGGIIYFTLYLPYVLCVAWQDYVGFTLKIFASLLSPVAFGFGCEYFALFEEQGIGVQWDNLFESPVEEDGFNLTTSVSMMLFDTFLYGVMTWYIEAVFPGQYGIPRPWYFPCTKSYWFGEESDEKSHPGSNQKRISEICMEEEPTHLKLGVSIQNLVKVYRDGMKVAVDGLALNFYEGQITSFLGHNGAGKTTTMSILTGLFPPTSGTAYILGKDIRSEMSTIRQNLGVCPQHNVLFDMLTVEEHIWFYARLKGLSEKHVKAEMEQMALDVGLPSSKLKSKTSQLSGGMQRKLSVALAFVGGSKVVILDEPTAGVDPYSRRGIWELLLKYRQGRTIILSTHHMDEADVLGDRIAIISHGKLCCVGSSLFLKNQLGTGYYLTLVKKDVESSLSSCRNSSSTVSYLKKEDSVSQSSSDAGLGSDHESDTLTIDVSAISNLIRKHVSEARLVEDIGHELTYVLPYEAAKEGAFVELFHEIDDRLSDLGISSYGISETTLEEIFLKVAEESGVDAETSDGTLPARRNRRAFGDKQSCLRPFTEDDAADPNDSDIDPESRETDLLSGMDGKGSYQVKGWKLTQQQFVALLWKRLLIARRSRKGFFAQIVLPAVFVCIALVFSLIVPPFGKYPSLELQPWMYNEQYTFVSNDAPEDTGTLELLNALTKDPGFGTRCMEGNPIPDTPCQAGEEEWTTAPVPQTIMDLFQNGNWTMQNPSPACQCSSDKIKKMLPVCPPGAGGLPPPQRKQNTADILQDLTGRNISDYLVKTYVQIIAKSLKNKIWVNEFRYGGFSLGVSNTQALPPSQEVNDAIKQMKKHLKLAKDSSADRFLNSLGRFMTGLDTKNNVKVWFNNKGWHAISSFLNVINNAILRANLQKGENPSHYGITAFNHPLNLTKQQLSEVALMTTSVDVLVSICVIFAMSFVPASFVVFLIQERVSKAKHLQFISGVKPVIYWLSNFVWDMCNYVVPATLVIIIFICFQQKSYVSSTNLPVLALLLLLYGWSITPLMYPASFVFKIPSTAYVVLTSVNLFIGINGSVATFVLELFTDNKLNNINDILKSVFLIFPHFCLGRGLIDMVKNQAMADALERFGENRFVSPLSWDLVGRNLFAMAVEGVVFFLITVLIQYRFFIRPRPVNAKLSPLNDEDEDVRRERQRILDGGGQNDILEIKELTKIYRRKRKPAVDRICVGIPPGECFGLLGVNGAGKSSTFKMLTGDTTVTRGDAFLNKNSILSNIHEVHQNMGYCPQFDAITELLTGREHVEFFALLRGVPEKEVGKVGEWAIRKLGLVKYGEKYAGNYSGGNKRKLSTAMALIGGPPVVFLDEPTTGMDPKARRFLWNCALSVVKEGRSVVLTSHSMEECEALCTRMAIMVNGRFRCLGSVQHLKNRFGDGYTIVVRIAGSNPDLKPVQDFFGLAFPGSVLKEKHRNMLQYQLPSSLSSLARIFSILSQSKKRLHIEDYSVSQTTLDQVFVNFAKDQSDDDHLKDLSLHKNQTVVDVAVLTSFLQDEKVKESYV

As to H-ALEHLFTLYEKALKALEDLLKKLL-OH [FAMP5], the “conversion of α HDL to pre‐β HDL on agarose gel electrophoresis” value in data set [1] was “shifted the α HDL band to the pre‐β HDL position; also recorded: completely converted α HDL to pre‐β HDL”. Besides, in “Circular dichroism”, the “α‐helical conformation (CD spectra)” value is on record as “formed strong α‐helical conformations”. For the same substance, in [2], the “cholesterol efflux in Tangier disease macrophages vs healthy subject” value is reported as “suppressed”. Moreover, the “dose dependence of cholesterol efflux on a molar basis” value in the data set on A172 human glioblastoma (A172 cells, presence or absence of 5 μmol/L T0901317 or 9-cis-retinoic acid, n=4) is reported as “dose‐dependent induction of cholesterol efflux with saturation effects”. The “cellular cholesterol efflux: differences of terminal end modifications” value with A172 human glioblastoma (A172 cells, 20 μg/mL, n=5) is given as “no influence by the modification of terminal ends”. Further, the “effect of ABCA1 inactivation (probucol) on peptide-mediated cholesterol efflux” value in the data set with A172 human glioblastoma (probucol 10 μmol/L, 20 μg/mL) was “drastically inhibited; also recorded: not completely abolished”. In addition, the “cholesterol efflux after transient transfection with ABCA1 cDNA vs mock” value at ABCA1 [3] and at ABCA1 [4] was “significantly upregulated” in each case. In the data set on RAW264 macrophages, the “ex vivo cholesterol efflux mediated by HDL of treated mice” value is given as “significant increase”. In the data set with human erythrocytes, the “red cell hemolysis (percentage of the Triton X‐100 lysis)” value is given as “only limited effects”. Further, the “plasma high‐sensitive CRP levels” value in the data set with C‐reactive protein (CRP) is recorded as “equally suppressed”. In addition, in data set [5], the “relative surface area of aortic plaque lesions” value came to 16.2±5.0%. For the same substance, in data set [6], the cholesterol efflux entry is “induced cholesterol efflux significantly more than human apoA‐I”.
